Experimental data taken from PMC3082038 (Cancer Chemotherapy and Pharmacology, 2010).

Assays:
[1] = system: patients with advanced solid tumors; conditions: b.i.d., between-meal conditions; cited from earlier work
VCAM-1 = assay: Angiogenesis-related factor: VCAM-1; format: in vivo, human
Summary of the method: (§1)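 Plasma and urine were collected from patients before treatment and after day 8 and day 28 of oral test compound dosing, and analysed at a central commercial laboratory. ELISA kits were used for human VEGF (plasma and urine), ELAM-1, VCAM-1 and soluble t-PA. Soluble PAI-1 was measured by latex photometric immunoassay. Values are reported as median (range) per time point.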

solid tumors = assay: Antitumor effect; format: in vivo, human
[2] = system: liver cytochrome P450, CYP1A1/2; conditions: non-clinical studies; cited from earlier work
[3] = Urinary excretion of TSU-68; format: in vivo, human; conditions: all dose levels
Summary of the method: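 Urine was collected in 0–12 h (b.i.d.) or 0–6/0–12 h (t.i.d.) intervals after selected doses, plus pre-dose and up to 24 h after the final sampled dose. Drug was measured by validated HPLC-UV (LLOQ 0.1 μg/ml), and excretion was expressed as % of dose.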

urinary VEGF = assay: Angiogenesis-related factor: urinary VEGF; format: in vivo, human
Summary of the method: as §1

ELAM-1 = assay: Angiogenesis-related factor: ELAM-1; format: in vivo, human
Summary of the method: as §1

Cc1[nH]c(/C=C2\C(=O)Nc3ccccc32)c(C)c1CCC(=O)O [TSU-68, (Z)-5-[(1,2-dihydro-2-oxo-3H-indol-3-ylidene)methyl]-2,4-dimethyl-1H-pyrrole-3-propanoic acid]
Recommended dosage [1]: ≤ 800 mg/m^2
VCAM-1, median (VCAM-1; day 8, 23 patients): 562 ng/mL
VCAM-1, range (VCAM-1; day 8, 23 patients): 303–1,140 ng/ml
VCAM-1, median (VCAM-1; day 28, 22 patients): 545.5 ng/mL
VCAM-1, range (VCAM-1; day 28, 22 patients): 355 to 988 ng/mL
NC patients (solid tumors; 10/23 evaluable patients): 43.5%
Tumor control rate (solid tumors; 10/23 patients): 43.5%
PR patient (solid tumors; 23 evaluable patients): not found
TTP (time to progression) (solid tumors; Pt 1, Cervical ca., b.i.d. 200 mg/m^2 (800 mg/day)): 162 days
TTP (time to progression) (solid tumors; Pt 2, NSCLC, b.i.d. 200 mg/m^2 (800 mg/day)): 64 days
TTP (time to progression) (solid tumors; Pt 4, SCLC, b.i.d. 400 mg/m^2 (1,200 mg/day)): ≥ 29 days
TTP (time to progression) (solid tumors; Pt 8, Cholecystis ca., b.i.d. 400 mg/m^2 (1,200 mg/day)): 61 days
TTP (time to progression) (solid tumors; Pt 9, NSCLC, b.i.d. 400 mg/m^2 (1,200 mg/day)): ≥ 29 days
TTP (time to progression) (solid tumors; Pt 14, Soft tissue sa., t.i.d. 200 mg/m^2 (600 mg/day)): ≥ 254 days
TTP (time to progression) (solid tumors; Pt 17, NSCLC, t.i.d. 200 mg/m^2 (1,200 mg/day)): 65 days
TTP (time to progression) (solid tumors; Pt 19, NSCLC, t.i.d. 400 mg/m^2 (2,400 mg/day)): ≥ 28 days
TTP (time to progression) (solid tumors; Pt 20, Colon ca., t.i.d. 400 mg/m^2 (1,800 mg/day)): ≥ 217 days
TTP (time to progression) (solid tumors; Pt 23, Colon ca., t.i.d. 400 mg/m^2 (1,800 mg/day)): ≥ 28 days
Median survival period (solid tumors; all dose levels): 218 days
Median time to progression (solid tumors; all dose levels): 28 days
Effect on liver cytochrome P450, CYP1A1/2 involved in its own metabolism [2]: induction
Urinary excretion of TSU-68 [3]: below 1 % of dose
Urinary VEGF, median (urinary VEGF; day 8, 23 patients): 144 pg/mL
Urinary VEGF, range (urinary VEGF; day 8, 23 patients): <31 to 1210 pg/mL
Urinary VEGF, median (urinary VEGF; day 28, 22 patients): 162.5 pg/mL
Urinary VEGF, range (urinary VEGF; day 28, 22 patients): 68 to 730 pg/mL
ELAM-1, median (ELAM-1; day 8, 23 patients): 50 ng/mL
ELAM-1, range (ELAM-1; day 8, 23 patients): 13 to 136 ng/mL
ELAM-1, median (ELAM-1; day 28, 22 patients): 45.5 ng/mL
ELAM-1, range (ELAM-1; day 28, 22 patients): 17 to 114 ng/mL
